In ChEMBL document CHEMBL1142011, “Discovery of an exceptionally potent and selective class of fatty acid amide hydrolase inhibitors enlisting proteome-wide selectivity screening: concurrent optimization of enzyme inhibitor potency and selectivity” (Bioorg Med Chem Lett, 2005):
Several values for one entry are separate records, joined by “and”; a condition that tells them apart may be missing. Identical values can stand only once.

Legend:
[1] = Concentration of 50% inhibition of KIAA1363 was determined using FP-Rh as radioligand
Method in brief: (§1)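 Competitive activity-based profiling of native membrane proteomes (brain, heart) with no purified enzyme or substrate. Proteome was incubated with rhodamine-tagged fluorophosphonate (FP-Rh) across systematically varied inhibitor concentrations under kinetically controlled conditions. Labeled serine hydrolases were resolved by SDS-PAGE and fluorescence-detected. Loss of band labeling gave IC50 for each enzyme.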

[2] = molecular target: T1, Fatty-acid amide hydrolase 1 (Mus musculus, UniProt O08914); assay: Inhibitor affinity towards enzymes of class serine hydrolase was determined using biotin or fluorescent as radioligand (FP-biotin or FP-Rh)
T1 sequence (O08914 whole entry): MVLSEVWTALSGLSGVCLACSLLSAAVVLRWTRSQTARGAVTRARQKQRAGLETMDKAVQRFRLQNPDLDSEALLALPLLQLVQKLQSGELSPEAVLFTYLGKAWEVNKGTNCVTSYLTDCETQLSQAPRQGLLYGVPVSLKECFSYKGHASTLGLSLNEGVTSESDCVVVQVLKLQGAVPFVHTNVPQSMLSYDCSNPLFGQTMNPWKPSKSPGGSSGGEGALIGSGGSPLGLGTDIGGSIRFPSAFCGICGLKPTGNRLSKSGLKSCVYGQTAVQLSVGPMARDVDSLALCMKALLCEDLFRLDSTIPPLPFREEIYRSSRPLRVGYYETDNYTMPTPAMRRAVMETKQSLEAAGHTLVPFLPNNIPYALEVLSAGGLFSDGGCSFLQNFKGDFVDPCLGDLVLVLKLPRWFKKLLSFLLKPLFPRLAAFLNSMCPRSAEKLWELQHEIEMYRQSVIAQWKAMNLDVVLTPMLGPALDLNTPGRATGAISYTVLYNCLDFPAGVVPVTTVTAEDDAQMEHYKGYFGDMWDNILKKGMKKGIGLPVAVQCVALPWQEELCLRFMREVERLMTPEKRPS

[3] = molecular target: T2, Liver carboxylesterase 1 (Homo sapiens, UniProt P23141); assay: Inhibitory concentration of triacylgylcerol hydrolase using FP-Rh radioligand; method in brief: as §1
T2 sequence (P23141 whole entry): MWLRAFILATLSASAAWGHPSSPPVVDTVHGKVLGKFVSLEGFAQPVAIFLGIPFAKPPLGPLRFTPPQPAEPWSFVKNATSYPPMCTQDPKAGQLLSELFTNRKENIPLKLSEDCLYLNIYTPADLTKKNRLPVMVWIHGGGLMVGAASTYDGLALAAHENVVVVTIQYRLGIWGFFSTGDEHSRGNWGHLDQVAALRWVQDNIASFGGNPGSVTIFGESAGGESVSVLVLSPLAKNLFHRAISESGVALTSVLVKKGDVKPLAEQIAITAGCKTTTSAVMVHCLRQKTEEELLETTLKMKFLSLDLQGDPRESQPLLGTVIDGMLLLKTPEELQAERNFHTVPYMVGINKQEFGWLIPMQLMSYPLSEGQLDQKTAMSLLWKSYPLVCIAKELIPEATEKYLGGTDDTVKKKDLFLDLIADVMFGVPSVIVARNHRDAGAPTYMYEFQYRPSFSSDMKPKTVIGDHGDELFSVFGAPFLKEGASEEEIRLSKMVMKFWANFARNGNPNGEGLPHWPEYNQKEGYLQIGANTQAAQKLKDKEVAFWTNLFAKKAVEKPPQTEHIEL

[4] = molecular target: T3, Fatty-acid amide hydrolase 1 (Homo sapiens, UniProt O00519); assay: Inhibitory concentration of fatty acid amide hydrolase using FP-Rh radioligand; method in brief: as §1
T3 sequence (O00519 whole entry): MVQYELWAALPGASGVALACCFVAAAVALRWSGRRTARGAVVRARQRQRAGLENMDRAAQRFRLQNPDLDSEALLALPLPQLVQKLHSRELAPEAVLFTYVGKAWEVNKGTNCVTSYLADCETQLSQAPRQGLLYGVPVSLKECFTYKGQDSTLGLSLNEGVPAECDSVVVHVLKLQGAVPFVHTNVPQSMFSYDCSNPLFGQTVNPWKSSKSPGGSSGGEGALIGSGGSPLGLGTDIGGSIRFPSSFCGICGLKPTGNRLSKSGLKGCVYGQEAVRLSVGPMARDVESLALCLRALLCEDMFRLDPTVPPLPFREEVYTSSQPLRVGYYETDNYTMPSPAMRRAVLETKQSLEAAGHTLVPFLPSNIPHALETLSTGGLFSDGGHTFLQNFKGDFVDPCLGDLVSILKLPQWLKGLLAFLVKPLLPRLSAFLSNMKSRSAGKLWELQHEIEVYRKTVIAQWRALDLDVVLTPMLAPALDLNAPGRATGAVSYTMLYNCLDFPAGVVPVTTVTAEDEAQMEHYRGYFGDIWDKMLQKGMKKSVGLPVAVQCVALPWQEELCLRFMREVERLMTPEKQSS

IC50 [1] [nM]	Ki [2]	IC50 [3] [nM]	IC50 [4] [nM]	Compound
> 100000	1 nM	100	20	O=C(CCCCCCc1ccccc1)c1nnc(-c2cccnc2)o1
60000	–	200	0.6	O=C(CCCCCCCc1ccccc1)c1nnc(-c2ccccn2)o1
> 100000	220 nM	20	10000	O=C(CCCCCc1ccccc1)c1nc2ccccc2o1
400	130 nM	10	10000	CCCCCCCCCC(=O)C(F)(F)F
500	140 nM	70	10000	CCCCCCCCCCCC(=O)C(F)(F)F
> 100000	320 nM	50000	5000	CCCCCCCC/C=C\CCCCCCCC(=O)c1ncc(-c2ccccc2)o1
3000	0.85 nM and 0.83 nM	500	0.8	O=C(CCCCCCCCc1ccccc1)c1nnc(-c2ccccn2)o1
90000	–	140	1	O=C(CCCCCCc1ccccc1)c1nnc(-c2ccccn2)o1
6600	240 nM	4600	6400	CCCCCCCCCCCCCCCCCC(=O)C(F)(F)F
> 100000	7.5 nM	1000	8	O=C(CCCCCCCc1ccccc1)c1ncc(-c2ccccn2)o1
> 100000	11 nM	200	100	O=C(CCCCCc1ccccc1)c1ncc(-c2ccccn2)o1
> 100000	16 nM	20000	200	CCCCCCCC/C=C\CCCCCCCC(=O)c1nnc(-c2ccccc2)o1
> 100000	18 nM	50000	200	CCCCCCCC/C=C\CCCCCCCC(=O)c1ncc(-c2ccccn2)o1
800	170 nM	0.5	5000	O=C(CCCCCc1ccccc1)C(F)(F)F
> 100000	370 nM	10000	10000	CCCCCCCC/C=C\CCCCCCCC(=O)c1nc2ccccc2o1
–	0.56 nM	–	–	O=C(CCCCCCc1ccccc1)c1nnc(-c2ccco2)o1

Second part, the molecule before the results:

Compound	IC50 [1] [nM]	Ki [2]	IC50 [3] [nM]	IC50 [4] [nM]
CCCCCCCC/C=C\CCCCCCCC(=O)c1nnc(-c2ccccn2)o1	> 100000	3 nM	20000	4
CCCCCCCC/C=C\CCCCCCCC(=O)c1nnco1	–	90 nM	–	–
O=C(CCCCCc1ccccc1)c1nc2ncccc2o1	10000	0.2 nM	1	1
O=C(CCCCCCc1ccccc1)c1nnc(-c2ccncc2)o1	> 100000	1 nM	30	20
O=C(CCCCCCCCc1ccccc1)c1ncc(-c2ccccn2)o1	> 100000	7.8 nM	6000	30
O=C(CCCCCCc1ccccc1)c1nnc(-c2ccccc2)o1	–	2 nM	–	–
O=C(CCCCCc1ccccc1)c1nnc(-c2cccnc2)o1	–	0.85 nM	–	–
O=C(CCCCCCc1ccccc1)C(F)(F)F	200	100 nM	1	5000
O=C(CCCCCc1ccccc1)c1nnc(-c2ccccn2)o1	50000	–	30	4
O=C(CCCCCCc1ccccc1)c1nc2ncccc2o1	20000	0.28 nM	3	0.3
O=C(CCCCCCCCc1ccccc1)c1nc2ncccc2o1	10000	0.52 nM	5	0.1
O=C(CCCCCCCc1ccccc1)c1nnc(-c2ccco2)o1	–	0.29 nM	–	–
O=C(CCCCCCCc1ccccc1)C(F)(F)F	200	25 nM	5	2000
O=C(CCCCCCc1ccccc1)c1ncc(-c2ccccn2)o1	> 100000	–	–	–
CCCCCCCC(=O)C(F)(F)F	1500	1200 nM	2	30000
CCCCCCCC/C=C\CCCCCCCC(=O)c1ncco1	> 100000	100 nM	9000	2000
CCCCCCCC/C=C\CCCCCCCC(=O)c1nc2ncccc2o1	60000	2.3 nM	1000	40
O=C(CCCCCCCc1ccccc1)c1nc2ncccc2o1	20000	0.39 nM	5	0.3
CCCCCCCC/C=C/CCCCCCCC(=O)C(F)(F)F	1000	80 nM	5000	5000
